Screening data as filed in PubChem.
This is a sample that favours compounds with a hit; in the whole collection about 2.7% have one here.
PAFAH1B3 inh: inhibitors of human PAFAH1B3. inhibition, % at 3.39 µM. recombinant PAFAH1B3, FP-rhodamine probe, fluorescence polarization. Q15102. 340,000 compounds, 0.28% hits. AID 492972;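 active = inhibition above the screen-wide average of all tested compounds plus 3 SD, cut at about 25% in these data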
pPAFAH inh: pPAFAH (human) enzyme inhibition; Q13093; recombinant pPAFAH, FP-rhodamine probe fluorescence polarization; inhibition, % at 3.39 µM; 330,000 compounds, 1.5% hits;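 active = inhibition above the mean inhibition across the screen plus 3 SD, cut at about 25% in these data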;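 note: inhibitors block binding of the rhodamine activity-based probe so polarization drops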
Target sequence (Q13093 whole entry, looked up): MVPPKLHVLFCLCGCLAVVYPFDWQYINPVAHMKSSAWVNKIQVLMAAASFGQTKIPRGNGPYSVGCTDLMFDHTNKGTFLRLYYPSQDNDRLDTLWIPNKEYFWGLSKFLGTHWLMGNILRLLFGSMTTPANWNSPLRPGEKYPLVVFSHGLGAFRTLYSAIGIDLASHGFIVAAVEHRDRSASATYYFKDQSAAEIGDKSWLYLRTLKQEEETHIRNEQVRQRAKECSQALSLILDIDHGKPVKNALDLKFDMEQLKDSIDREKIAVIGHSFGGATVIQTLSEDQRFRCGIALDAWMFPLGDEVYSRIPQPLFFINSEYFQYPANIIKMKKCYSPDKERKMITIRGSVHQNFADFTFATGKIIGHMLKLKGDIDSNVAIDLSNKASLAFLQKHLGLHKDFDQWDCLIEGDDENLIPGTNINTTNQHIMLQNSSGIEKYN
PAFAH1B2 FP inh: inhibitors of human PAFAH1B2; P68402; recombinant PAFAH1B2, FP-rhodamine activity probe, fluorescence polarization; inhibition, % at 3.39 µM; 340,000 compounds, 1.2% hits; AID 492953;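 active = inhibition above the mean of all tested compounds plus 3 SD, cut at about 24% in these data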
Target sequence (P68402 whole entry, looked up): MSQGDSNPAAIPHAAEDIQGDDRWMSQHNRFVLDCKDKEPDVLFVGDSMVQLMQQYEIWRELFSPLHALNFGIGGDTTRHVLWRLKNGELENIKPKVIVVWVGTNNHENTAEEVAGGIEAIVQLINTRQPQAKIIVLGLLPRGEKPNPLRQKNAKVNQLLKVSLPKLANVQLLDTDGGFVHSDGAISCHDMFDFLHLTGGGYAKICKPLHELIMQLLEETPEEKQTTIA
PAFAH2 inh: PAFAH2 (human) inhibition. Q99487. recombinant PAFAH2, FP-rhodamine activity probe, fluorescence polarization. inhibition, % at 3.39 µM. 340,000 compounds, 0.99% hits;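 active = inhibition above the mean over all tested compounds plus 3 SD, cut at about 30% in these data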;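 note: inhibitors block probe labeling of enzyme so polarization drops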
RBBP9 inh: inhibitors of human serine hydrolase RBBP9. recombinant RBBP9, FP-Rh probe fluorescence polarization. 220,000 compounds, 0.2% hits. inhibition, % at 7.94 µM;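 active = inhibition above the campaign mean of all tested compounds plus 3 SD, cut at about 14% in these data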
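Measured by: FP readout at 525/598 nm; material: recombinant human RBBP9; also added: Serine-hydrolase probe FP-Rh, 375 nM pre-mixing; medium: Tris buffer pH 8.0, NaCl, Pluronic; replication: one well per compound; doses: one concentration, 7.94 µM nominal, 0.794% DMSO; timing: preincubation 30 min plus labeling 45 min at 25 °C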
PAFAH2 FP conf: PAFAH2 (human) inhibition, confirmed | recombinant PAFAH2, FP-rhodamine activity probe, fluorescence polarization | AID 493030 | 2,300 compounds, 65% hits | inhibition, % at 3.39 µM | shares compounds with PAFAH2 inh;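 active = mean inhibition over three repeats above a set limit taken from the earlier primary screen, cut at about 30% in these data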;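 note: inhibitor blocks binding of rhodamine activity probe so polarization falls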
Hits are given with their value; . = inactive; / = not tested or not shown.

SMILES	PAFAH1B3 inh	pPAFAH inh	PAFAH1B2 FP inh	PAFAH2 inh	RBBP9 inh	PAFAH2 FP conf
CCOc1cccc(/C=N/NC(=S)Nc2ccccc2[N+](=O)[O-])c1O	.	.	.	44.8	.	.
CCN(CC)S(=O)(=O)c1cc(NC(=O)COC(=O)c2ccc(NC(=O)CC#N)cc2)ccc1C	.	.	.	51	.	50
Cc1ccc(C(=O)OCC(=O)NCc2cccs2)cc1C	.	.	.	54	.	51
O=C(c1ccc(Oc2ccc([N+](=O)[O-])cc2Cl)cc1)N1CCCC1	.	.	.	40	.	30
O=C(COC(=O)c1cccs1)Nc1ccccc1C(F)(F)F	.	.	.	76.6	.	54.4
COc1cccc(/C=C/C(=O)OCC(=O)NCc2ccc3c(c2)OCO3)c1	.	.	.	35.2	/	.
S=c1[nH]nc(-c2n[nH]c3c2CCC3)n1/N=C/C=C/c1ccco1	/	.	/	/	.	/
O=C1CCCC/C=C\C[C@H](CC(=O)N(CCO)Cc2ccccc2)C(=O)N[C@@H](c2ccccc2)CO1	.	.	.	48.2	/	32.6
COc1ccc(C(=O)COC(=O)c2nc3nccc(C)n3n2)cc1F	.	.	.	.	/	/
O=C(c1ccc(Oc2ccc(C(F)(F)F)cc2[N+](=O)[O-])cc1)N1CCOCC1	.	.	.	34	.	.
COC(=O)c1sc(-c2ccccc2)cc1NC(=O)c1cc(OC)cc(OC)c1	.	.	.	.	.	/
Cc1ccc(NC(=O)COC(=O)c2sccc2C)cc1S(=O)(=O)N1CCOCC1	.	.	.	81	.	72
O=[N+]([O-])c1ccc(SCCc2ccncc2)cc1	.	.	.	34	.	.
Cc1cc(C(=O)OCC(=O)NC(C)c2ccc(F)cc2)c(C)o1 (stereo not given)	.	.	.	48.3	/	34.4
Cc1cccc(C(=O)NCC(=O)NC(C)CCc2ccccc2)c1 (stereo not given)	.	.	.	.	/	/
COc1cccc(/C=C/C(=O)OCC(=O)Nc2cc(C(F)(F)F)ccc2Cl)c1	.	.	.	33	.	.
O=C(O)/C(=C\c1ccc(Cl)c([N+](=O)[O-])c1)c1ccc(S(=O)(=O)N2CCCCC2)s1	.	.	.	32	.	.
Nc1nnc(CC(=O)N/N=C/c2ccccc2OCc2ccccc2F)s1	.	.	.	.	.	/
O=C(OCc1nnc(-c2ccccc2)o1)c1ccc2c(c1)OCCO2	.	.	.	75.5	.	60.2
Cc1cccc(C(=O)OCC(=O)NC(C)CCc2ccccc2)c1 (stereo not given)	.	.	.	46	.	31
COC(=O)c1c(NC(=O)CN2CCN(c3ncccn3)CC2)sc(C(N)=O)c1C	.	.	.	.	/	/
Cc1ccc(NC(=O)COC(=O)c2ccc3c(c2)NC(=O)C2CCCN32)cc1 (stereo not given)	.	.	.	68	.	76
O=C(COC(=O)c1ccco1)NCCc1ccc(Cl)cc1	.	.	.	48.7	/	30.7
CCCn1c(C)cc(/C=C(\C#N)C(=O)OCC(=O)Nc2cccc(S(N)(=O)=O)c2)c1C	.	.	.	33.7	/	.
Cc1ccc(S(=O)(=O)Nc2ccccc2C(N)=O)cc1	.	.	.	.	.	/
SMILES	PAFAH1B3 inh	pPAFAH inh	PAFAH1B2 FP inh	PAFAH2 inh	RBBP9 inh	PAFAH2 FP conf
Cc1c(N=Nc2c(-c3ccc([N+](=O)[O-])cc3)[nH]n(C(N)=S)c2=O)cccc1[N+](=O)[O-]	.	/	.	55	.	36
CC(=O)Nc1ccc(/C=C(\C#N)S(=O)(=O)c2ccc(C)cc2)cc1	.	.	.	.	/	/
COc1cccc(NC(=O)COC(=O)c2ccc(C)c(S(=O)(=O)N3CCCCC3)c2)c1	.	.	.	.	/	/
COc1ccc(C(=O)OCC(=O)NCc2ccco2)cc1S(=O)(=O)N1CCN(c2cccc(Cl)c2)CC1	.	.	.	32	.	35
CCOC(=O)c1c(C)[nH]c(C(=O)COC(=O)Cn2cc(C(F)(F)F)ccc2=O)c1C	.	.	.	.	/	/
COc1ccc(CNC(=O)COC(=O)c2ccc3c(c2)OCCO3)cc1	.	.	.	.	.	/
CN(C)c1ncc(CN2CCC(C(=O)Nc3ccc(-n4cccn4)cc3)CC2)s1	.	.	.	.	/	/
CN(C)S(=O)(=O)c1cccc(C(=O)Nc2cc(S(=O)(=O)N3CCOCC3)ccc2O)c1	.	/	.	50	/	50
Cc1ccc(C(=O)Nc2nnc(CC(=O)N/N=C/c3ccncc3)s2)cc1	.	.	.	.	.	/
CCOc1ncccc1C(=O)OCC(=O)Nc1ccc(Cl)cn1	.	.	.	46.2	/	.
Cc1ccsc1C(=O)OCC(=O)NC1CC1	.	.	.	33	/	.
O=C(Cc1ccc(Cl)cc1)OCc1nnc(-c2ccccc2)o1	.	.	.	.	.	/
CCc1cccc(CC)c1NC(=O)COC(=O)c1ccc2c(c1)S(=O)(=O)c1ccccc1C2=O	.	.	.	.	.	/
Cc1ccc(S(=O)(=O)NCCSCc2ccccc2)cc1	.	.	.	.	.	/
CC(CCc1ccccc1)NC(=O)COC(=O)CC1CC2CCC1C2 (stereo not given)	.	.	.	30	.	.
COc1cccc(CN(C)C(=O)c2[nH]c(C)c(C(C)=O)c2C)c1OC	.	.	.	.	/	/
COc1ccc(S(=O)(=O)N/N=C(/C)c2cccc(NC(=O)c3ccccc3Cl)c2)cc1	.	.	.	.	.	/
CS(=O)(=O)c1ccc(Cl)c(NC(=O)Cc2ccccc2F)c1	.	.	.	52.2	.	30.4
Cc1ccc(-c2nc3sc(C#N)c(N)n3c(=O)c2C#N)cc1	.	.	.	.	.	/
CC1CCN(S(=O)(=O)c2ccc(C(=O)NNC(=O)C3CC3)cc2)CC1	.	.	.	.	.	/
COc1cccc(-c2nc(SCC(=O)Nc3nc(-c4ccccc4)c(C)s3)[nH]c(=O)c2C#N)c1	.	.	.	.	.	/
O=C(COC(=O)/C=C/c1ccc2c(c1)OCO2)NCc1ccccc1	.	.	.	55.2	/	41.8
COC(=O)Nc1nc(-c2ccccc2)c(C(=O)c2ccccc2)s1	.	.	.	53.1	.	50.0
COc1ccc(-n2cnc3cc(NS(=O)(=O)c4ccc(C)cc4)ccc32)cc1	.	.	.	.	.	/
O=C(NCC(c1cccs1)N1CCOCC1)c1ccccc1NS(=O)(=O)c1ccc(Cl)c([N+](=O)[O-])c1 (stereo not given)	.	.	.	42.6	.	81.0
SMILES	PAFAH1B3 inh	pPAFAH inh	PAFAH1B2 FP inh	PAFAH2 inh	RBBP9 inh	PAFAH2 FP conf
CCN(CC(=O)Nc1ccc(NC(C)=O)cc1)C(=O)CC1OC(=O)c2ccccc21 (stereo not given)	.	.	.	.	/	/
CC(C)CCn1c(Oc2ccccc2Cl)nc2c1c(=O)n(C)c(=O)n2C	.	.	.	.	.	/
COc1ccc(/C=C/C(=O)OCC(=O)NCc2ccccc2Cl)cc1OC	.	.	.	79	/	76
O=C(CN1CCN(CC(=O)Nc2ccccc2Cc2ccccc2)CC1)Nc1ccccc1Cl	.	.	.	.	/	/
CN(C)S(=O)(=O)c1ccc(Cl)c(NC(=O)COC(=O)CCSc2ccccc2)c1	.	.	.	.	.	/
Cc1cc(C)cc(NC(=O)COC(=O)c2n[nH]c3ccccc23)c1	.	.	.	69.7	.	64.9
O=C(CNC(=O)C12CC3CC(CC(C3)C1)C2)N1CCN(S(=O)(=O)/C=C/c2ccccc2)CC1	.	.	.	35	.	.
